Measured values from ChEMBL document CHEMBL4304756, “Second-Generation Tryptamine Derivatives Potently Sensitize Colistin Resistant Bacteria to Colistin” (ACS Med Chem Lett, 2019).
Activity calls are given as the source filed them. The rule behind the calls is not given here.

Key:
Klebsiella pneumoniae [1] = assay: Potentiation of colistin-induced antibacterial activity against Klebsiella pneumoniae 2210291 harbouring mcr-1 gene assessed as colistin MIC at 50 uM incubated for 16 hrs by broth microdilution method (reference value: 16 ug/ml); format: functional; settings: Klebsiella pneumoniae, 2210291, 16 h
Acinetobacter baumannii [2] = assay: Potentiation of colistin-induced antibacterial activity against Acinetobacter baumannii 17978 harbouring mcr-1 gene assessed as colistin MIC at 50 uM incubated for 16 hrs by broth microdilution method (reference value: 16 ug/ml); format: functional; settings: Acinetobacter baumannii, 17978, 16 h
Acinetobacter baumannii [3] = assay: Potentiation of colistin-induced antibacterial activity against Acinetobacter baumannii 17978 assessed as colistin MIC at 50 uM incubated for 16 hrs by broth microdilution method (reference value: 2 ug/ml); format: functional; settings: Acinetobacter baumannii, 17978, 16 h
Escherichia coli [4] = assay: Potentiation of colistin-induced antibacterial activity against Escherichia coli YD626 assessed as colistin MIC at 50 uM incubated for 16 hrs by broth microdilution method (reference value: 1 ug/ml); format: functional; settings: YD626, 16 h
Klebsiella pneumoniae [5] = assay: Potentiation of colistin-induced antibacterial activity against Klebsiella pneumoniae 2210291 assessed as colistin MIC at 50 uM incubated for 16 hrs by broth microdilution method (reference value: 1 ug/ml); format: functional; settings: Klebsiella pneumoniae, 2210291, 16 h
Escherichia coli [6] = assay: Potentiation of colistin-induced antibacterial activity against Escherichia coli YD626 harbouring mcr-1 gene assessed as colistin MIC at 50 uM incubated for 16 hrs by broth microdilution method (reference value: 8 ug/ml); format: functional; settings: YD626, 16 h
[7] = Cytotoxicity against mouse 4T1 cells assessed as reduction in cell viability incubated for 18 hrs by MTT assay; format: cell-based
Procedure, shortened: (§1)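 4T1 mouse mammary tumor cells exposed to compound for 18 h, alone or together with colistin at 1 μg/mL. Medium then aspirated and replaced with 0.5 mg/mL MTT in culture medium for colorimetric viability read-out. CT50 taken as the concentration giving 50% cell viability.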

[8] = Cytotoxicity against mouse 4T1 cells assessed as reduction in cell viability in presence of 1 ug/ml colistin incubated for 18 hrs by MTT assay; format: cell-based; procedure, shortened: as §1
Escherichia coli [9] = assay: Potentiation of colistin-induced antibacterial activity against Escherichia coli YD626 harbouring mcr-1 gene assessed as reduction in colistin MIC at 15 uM incubated for 16 hrs by broth microdilution method; format: functional, organism-based
Procedure, shortened: (§2)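 For the dose-response, colistin MIC was measured against mcr-1 plasmid-bearing E. coli, K. pneumoniae and A. baumannii while the adjuvant concentration was lowered stepwise (30, 15 μM, down to 5 μM). The aim was to find where the MIC rose above the 2 μg/mL CLSI susceptibility breakpoint.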

Acinetobacter baumannii [10] = assay: Potentiation of colistin-induced antibacterial activity against Acinetobacter baumannii 17978 harbouring mcr-1 gene assessed as reduction in colistin MIC at 15 uM incubated for 16 hrs by broth microdilution method; format: functional, organism-based; procedure, shortened: as §2
Klebsiella pneumoniae [11] = assay: Potentiation of colistin-induced antibacterial activity against Klebsiella pneumoniae 2210291 harbouring mcr-1 gene assessed as reduction in colistin MIC at 15 uM incubated for 16 hrs by broth microdilution method; format: functional, organism-based; procedure, shortened: as §2

Compound | MIC (Klebsiella pneumoniae [1]) [µg/mL] | MIC (Acinetobacter baumannii [2]) [µg/mL] | MIC (Acinetobacter baumannii [3]) [µg/mL] | MIC (Escherichia coli [4]) [µg/mL] | MIC (Klebsiella pneumoniae [5]) [µg/mL] | MIC (Escherichia coli [6]) [µg/mL] | CC50 at 18 h [7] [µM] | CC50 at 18 h [8] [µM] | Activity (Escherichia coli [9]) | Activity (Acinetobacter baumannii [10]) | Activity (Klebsiella pneumoniae [11])
O=C(NCCc1c[nH]c2ccccc12)c1ccc(Cl)c(Cl)c1 | 2 | 2 | 1 | 0.5 | 0.5 | 2 |  |  |  |  | 
O=C(NCCc1c[nH]c2ccc(Br)cc12)Nc1cc(Br)cc(Br)c1 | 2 | 2 | 0.5 | 0.25 | 0.5 | 2 |  |  |  |  | 
CCCCc1ccc(C(=O)NCCc2c[nH]c3ccccc23)cc1 | 8 | 4 | 0.25 | 0.0625 | 0.125 | 4 |  |  |  |  | 
O=C(NCCc1c[nH]c2ccc(Br)cc12)c1cc(Br)cc(Br)c1 | 4 | 4 | 1 | 0.5 | 0.5 | 4 |  |  |  |  | 
CCCCc1ccc(NC(=O)Nc2ccc3[nH]ccc3c2)cc1 | 16 | 16 | 1 | 0.5 | 0.5 | 8 |  |  |  |  | 
O=C(NCc1c[nH]c2ccccc12)Nc1cc(C(F)(F)F)cc(C(F)(F)F)c1 | 1 | 1 | 0.125 | 0.0313 | 0.125 | 1 |  |  |  |  | 
CCCCc1ccc(NC(=O)NCCc2c[nH]c3ccccc23)cc1 | 16 | 16 | 2 | 1 | 1 | 8 |  |  |  |  | 
CCCCc1ccc(NC(=O)Nc2ccc3cc[nH]c3c2)cc1 | 16 | 8 | 2 | 0.5 | 1 | 8 |  |  |  |  | 
O=C(NCCc1c[nH]c2ccccc12)Nc1ccc(Cl)c(Cl)c1 | 0.5 | 0.5 | 0.5 | 0.125 | 0.25 | 1 | 117 | 105 |  |  | 
O=C(Nc1ccc(Cl)c(Cl)c1)Nc1ccc2cc[nH]c2c1 | 16 | 16 | 2 | 1 | 1 | 8 |  |  |  |  | 
O=C(Nc1cc(Br)cc(Br)c1)Nc1ccc2cc[nH]c2c1 | 16 | 16 | 2 | 1 | 1 | 8 |  |  |  |  | 
O=C(Nc1cc(Cl)c(Br)c(Cl)c1)Nc1ccc2[nH]ccc2c1 | 16 | 8 | 1 | 0.5 | 1 | 8 |  |  |  |  | 
O=C(NCCc1c[nH]c2ccccc12)Nc1cc(C(F)(F)F)cc(C(F)(F)F)c1 | 1 | 0.5 | 0.125 | 0.0313 | 0.25 | 1 | 60.5 | 61.8 | Active | Active | Active
O=C(NCc1c[nH]c2ccccc12)Nc1cc(Cl)c(Br)c(Cl)c1 | 8 | 8 | 1 | 0.25 | 0.5 | 8 |  |  |  |  | 
O=C(NCCc1c[nH]c2ccccc12)c1cc(C(F)(F)F)cc(C(F)(F)F)c1 | 16 | 8 | 0.25 | 0.0625 | 0.25 | 4 |  |  |  |  | 
O=C(NCCc1c[nH]c2ccc(Br)cc12)Nc1cc(C(F)(F)F)cc(C(F)(F)F)c1 | 2 | 2 | 0.25 | 0.0313 | 0.5 | 4 |  |  |  |  | 
O=C(Nc1cc(C(F)(F)F)cc(C(F)(F)F)c1)Nc1ccc2cc[nH]c2c1 | 16 | 8 | 1 | 0.5 | 1 | 4 |  |  |  |  | 
O=C(NCCc1c[nH]c2ccc(Br)cc12)c1cc(C(F)(F)F)cc(C(F)(F)F)c1 | 8 | 8 | 0.5 | 0.0625 | 0.25 | 4 |  |  |  |  | 
O=C(Nc1cc(C(F)(F)F)cc(C(F)(F)F)c1)Nc1ccc2[nH]ccc2c1 | 8 | 8 | 1 | 0.5 | 0.5 | 4 |  |  |  |  | 
O=C(NCCc1c[nH]c2ccccc12)Nc1cc(Cl)c(Br)c(Cl)c1 | 1 | 1 | 0.5 | 0.125 | 0.5 | 1 |  |  | Active | Active | Active
CCCCc1ccc(NC(=O)NCc2c[nH]c3ccccc23)cc1 | 16 | 16 | 2 | 1 | 0.5 | 8 |  |  |  |  | 
O=C(NCc1c[nH]c2ccccc12)Nc1cc(Br)cc(Br)c1 | 16 | 8 | 1 | 0.25 | 0.5 | 4 |  |  |  |  | 
CCCCc1ccc(C(=O)NCCc2c[nH]c3ccc(Br)cc23)cc1 | 4 | 4 | 0.5 | 0.125 | 0.25 | 4 |  |  |  |  | 
O=C(NCCc1c[nH]c2ccccc12)c1cc(Br)cc(Br)c1 | 4 | 4 | 1 | 0.25 | 0.5 | 4 |  |  |  |  | 
O=C(Nc1cc(Cl)c(Br)c(Cl)c1)Nc1ccc2cc[nH]c2c1 | 16 | 16 | 2 | 1 | 1 | 8 |  |  |  |  | 
O=C(Nc1cc(Br)cc(Br)c1)Nc1ccc2[nH]ccc2c1 | 16 | 16 | 1 | 1 | 1 | 8 |  |  |  |  | 
CC(C)n1cc(-c2cccc(NC(=O)Nc3cc(Cl)c(Br)c(Cl)c3)c2)nc1N |  |  |  |  |  |  | 23.2 | 15.6 |  |  | 
O=C(NCc1c[nH]c2ccccc12)Nc1ccc(Cl)c(Cl)c1 | 16 | 16 | 2 | 0.5 | 0.5 | 4 |  |  |  |  | 
O=C(NCCc1c[nH]c2ccc(Br)cc12)c1ccc(Cl)c(Cl)c1 | 1 | 1 | 0.5 | 0.25 | 0.5 | 2 |  |  |  |  | 
O=C(Nc1ccc(Cl)c(Cl)c1)Nc1ccc2[nH]ccc2c1 | 16 | 16 | 2 | 0.5 | 1 | 8 |  |  |  |  | 
